What all share (format): functional, cell-based
Test [1] has as its target T1, Alpha-2A adrenergic receptor (Homo sapiens) (UniProt P08913).
T1 sequence (whole entry): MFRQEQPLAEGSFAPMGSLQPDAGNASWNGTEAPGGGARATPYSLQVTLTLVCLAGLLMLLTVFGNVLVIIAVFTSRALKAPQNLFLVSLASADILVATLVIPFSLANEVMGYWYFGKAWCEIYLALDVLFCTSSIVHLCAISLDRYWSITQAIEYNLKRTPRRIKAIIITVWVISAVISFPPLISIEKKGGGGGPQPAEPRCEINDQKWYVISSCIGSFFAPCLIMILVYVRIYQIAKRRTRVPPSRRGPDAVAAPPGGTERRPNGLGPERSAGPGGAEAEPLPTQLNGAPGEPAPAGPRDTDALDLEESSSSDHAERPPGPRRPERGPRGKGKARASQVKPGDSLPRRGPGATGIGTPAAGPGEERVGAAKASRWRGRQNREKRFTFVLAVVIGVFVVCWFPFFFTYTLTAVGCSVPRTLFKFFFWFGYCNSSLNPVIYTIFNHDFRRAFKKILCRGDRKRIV
The test is described as follows: Antagonist activity at alpha2A adrenergic receptor expressed in HEK293 cells assessed as blockade of secreted alkaline phosphatase activity at 1 uM after 6 hrs relative to control. In a few lines: (§1)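 HEK-293 cells transiently co-transfected with pCRE-SeAP and a Flag-tagged receptor, 30,000 cells/well on poly-L-lysine. They were serum-starved 16–18 h, then exposed 6 h in serum-free medium to 10 μM forskolin (omitted for β2) plus the receptor agonist (100 nM), with or without peptide (1 μM). Heat-treated supernatant SeAP was read by CSPD chemiluminescence. Mean ± SEM, n = 6.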

The target of test [2] is Cannabinoid receptor 2 (Homo sapiens) (UniProt P34972). Nature of the test: Antagonist activity at CB2 receptor expressed in HEK293 cells assessed as blockade of secreted alkaline phosphatase activity at 1 uM after 6 hrs relative to control. The gist of the method: (§2)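 HEK-293 cells transfected with 5 μg pCRE-SeAP plus 1 μg Flag-tagged CB₁ or CB₂ receptor, 30,000 cells/well, serum-starved 16–18 h. Stimulated 6 h in serum-free medium with 10 μM forskolin and 100 nM agonist, without or with 1 μM test peptide. Supernatant diluted in pH 7.2 buffer, heated 65°C 20 min, then CSPD chemiluminescence read. Mean ± SEM, n = 6.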

The target in test [3] is Delta-type opioid receptor (Homo sapiens) (UniProt P41143). The test is described as follows: Antagonist activity at delta opioid receptor expressed in HEK293 cells assessed as blockade of secreted alkaline phosphatase activity at 1 uM after 6 hrs relative to control. In a few lines: as §1
The target in test [4] is Beta-2 adrenergic receptor (Homo sapiens) (UniProt P07550). Nature of the test: Antagonist activity at beta2 adrenergic receptor expressed in HEK293 cells assessed as blockade of secreted alkaline phosphatase activity at 1 uM after 6 hrs relative to control. In a few lines:
as §1

For test [5], the target named is Cannabinoid receptor 1 (Homo sapiens) (UniProt P21554). Nature of the test: Antagonist activity at CB1 receptor expressed in HEK293 cells assessed as blockade of secreted alkaline phosphatase activity at 1 uM after 6 hrs relative to control. In a few lines:
as §2

The target in test [6] is Mu-type opioid receptor (Homo sapiens) (UniProt P35372). Nature of the test: Antagonist activity at mu opioid receptor expressed in HEK293 cells assessed as blockade of secreted alkaline phosphatase activity at 1 uM after 6 hrs relative to control. In a few lines:
as §1

Chain of Beta-2 adrenergic receptor (Homo sapiens) (P07550 whole entry, looked up): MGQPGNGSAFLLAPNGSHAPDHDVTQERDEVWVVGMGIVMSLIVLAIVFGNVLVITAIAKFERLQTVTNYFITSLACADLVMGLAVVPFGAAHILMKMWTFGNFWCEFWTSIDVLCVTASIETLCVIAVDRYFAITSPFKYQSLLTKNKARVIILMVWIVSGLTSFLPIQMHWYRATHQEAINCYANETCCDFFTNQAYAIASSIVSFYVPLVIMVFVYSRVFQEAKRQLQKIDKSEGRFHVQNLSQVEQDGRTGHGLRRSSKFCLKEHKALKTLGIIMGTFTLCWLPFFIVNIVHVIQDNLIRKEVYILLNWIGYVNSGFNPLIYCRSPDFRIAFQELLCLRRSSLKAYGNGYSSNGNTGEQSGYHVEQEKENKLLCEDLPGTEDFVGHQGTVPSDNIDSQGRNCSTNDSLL
Chain of Delta-type opioid receptor (Homo sapiens) (P41143 whole entry): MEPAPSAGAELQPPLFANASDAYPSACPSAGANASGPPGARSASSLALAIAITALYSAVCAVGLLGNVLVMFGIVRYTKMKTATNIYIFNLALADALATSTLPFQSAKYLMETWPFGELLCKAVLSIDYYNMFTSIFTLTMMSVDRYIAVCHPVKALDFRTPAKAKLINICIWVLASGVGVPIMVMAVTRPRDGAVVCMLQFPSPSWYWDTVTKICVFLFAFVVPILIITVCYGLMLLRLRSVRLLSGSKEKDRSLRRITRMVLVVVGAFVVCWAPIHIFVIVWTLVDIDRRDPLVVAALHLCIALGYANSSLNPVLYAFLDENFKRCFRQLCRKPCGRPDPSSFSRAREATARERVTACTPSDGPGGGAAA
Chain of Mu-type opioid receptor (Homo sapiens) (P35372 whole entry): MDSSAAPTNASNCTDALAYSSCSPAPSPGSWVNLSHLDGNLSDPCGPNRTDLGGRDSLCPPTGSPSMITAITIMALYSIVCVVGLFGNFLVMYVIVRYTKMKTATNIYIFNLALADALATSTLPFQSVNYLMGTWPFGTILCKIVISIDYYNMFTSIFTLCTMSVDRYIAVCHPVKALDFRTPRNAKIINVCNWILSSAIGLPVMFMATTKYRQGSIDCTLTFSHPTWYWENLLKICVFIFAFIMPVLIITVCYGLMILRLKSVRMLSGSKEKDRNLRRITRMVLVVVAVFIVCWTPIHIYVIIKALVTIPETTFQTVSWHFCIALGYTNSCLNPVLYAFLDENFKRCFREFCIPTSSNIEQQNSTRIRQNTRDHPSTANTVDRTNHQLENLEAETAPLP
Chain of Cannabinoid receptor 2 (Homo sapiens) (P34972 whole entry): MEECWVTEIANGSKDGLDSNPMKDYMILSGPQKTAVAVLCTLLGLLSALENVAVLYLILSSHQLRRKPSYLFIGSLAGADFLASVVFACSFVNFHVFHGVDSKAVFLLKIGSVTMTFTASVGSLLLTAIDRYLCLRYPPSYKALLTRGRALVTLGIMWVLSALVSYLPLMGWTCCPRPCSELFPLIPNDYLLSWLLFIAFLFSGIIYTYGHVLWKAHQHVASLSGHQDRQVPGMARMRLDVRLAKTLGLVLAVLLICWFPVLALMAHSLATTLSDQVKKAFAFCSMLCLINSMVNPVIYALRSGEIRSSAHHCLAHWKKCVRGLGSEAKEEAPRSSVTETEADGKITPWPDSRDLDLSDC
Chain of Cannabinoid receptor 1 (Homo sapiens) (P21554 whole entry): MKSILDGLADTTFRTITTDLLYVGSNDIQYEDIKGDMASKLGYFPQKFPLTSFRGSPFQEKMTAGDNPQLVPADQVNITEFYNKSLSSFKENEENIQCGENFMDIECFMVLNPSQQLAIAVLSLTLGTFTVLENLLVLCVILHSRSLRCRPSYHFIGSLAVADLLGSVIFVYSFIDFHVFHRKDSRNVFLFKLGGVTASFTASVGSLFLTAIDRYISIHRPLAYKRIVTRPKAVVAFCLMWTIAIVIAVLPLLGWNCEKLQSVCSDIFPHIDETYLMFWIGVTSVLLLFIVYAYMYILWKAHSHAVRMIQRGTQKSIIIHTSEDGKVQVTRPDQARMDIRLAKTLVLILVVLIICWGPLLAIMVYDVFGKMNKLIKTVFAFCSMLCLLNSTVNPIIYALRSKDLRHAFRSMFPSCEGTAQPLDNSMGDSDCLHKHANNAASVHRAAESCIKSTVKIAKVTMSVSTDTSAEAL

`CC(C)NCC(O)c1ccc(O)c(O)c1` (stereo unspecified): in test [1], the Activity was 1.26.

As to `CC(C)[C@H](NC(=O)[C@H](CCC(=O)O)NC(=O)[C@H](Cc1ccccc1)NC(=O)[C@H](C)NC(=O)[C@@H](N)Cc1ccc(O)cc1)C(=O)N[C@H](C(=O)NCC(=O)O)C(C)C`, in test [2], the Activity is 0.64.

For `CC[C@H](C)[C@H](NC(=O)[C@H](Cc1ccc(O)cc1)NC(=O)[C@@H](NC(=O)[C@H](CCCNC(=N)N)NC(=O)[C@@H](N)CC(=O)O)C(C)C)C(=O)N[C@@H](Cc1cnc[nH]1)C(=O)N1CCC[C@H]1C(=O)N[C@@H](Cc1ccccc1)C(=O)O`, the Activity in test [3] turned out to be 1.03; in test [4], 0.76.

With `C[C@@H](NC(=O)[C@@H](N)Cc1ccc(O)cc1)C(=O)NCC(=O)N(C)[C@@H](Cc1ccccc1)C(=O)NCCO`, the Activity in test [5] is 0.68.

Take `Clc1cccc(Cl)c1NC1=NCCN1`: the Activity in test [6] worked out at 0.59.

The values above are taken from ChEMBL document CHEMBL1156534, “Hemopressin is an inverse agonist of CB1 cannabinoid receptors” (Proc Natl Acad Sci U S A, 2007).
